Data taken from ChEMBL document CHEMBL4321807, “Cyanine-Gemcitabine Conjugates as Targeted Theranostic Agents for Glioblastoma Tumor Cells” (J Med Chem, 2019).
Calls of active or inactive are those of the source. The rule behind the calls is not given here.

How the values were obtained:
U-87 MG [1] = test: Cytotoxicity against human U87 cells assessed as reduction in cell viability incubated for 72 hrs by AlamarBlue assay; format: functional, cell-based, U-87MG ATCC
[2] = Drug localization in mitochondria of human U87 cells at 20 uM incubated for 45 mins by Mitotracker staining-based confocal fluorescence microscopy; format: ADME; conditions: u-87mg atcc, 0.75 h
Procedure, shortened: (§1)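 U87 cells seeded at 10 000/well in imaging chambers and left overnight. Exposed to 20 μM compound in FluoroBrite DMEM for 45 min at 37 °C, then washed with HBSS. Stained 15 min with LysoTracker (1:10 000) or MitoTracker (1:15 000), plus NucBlue nuclear stain. Imaged live by confocal microscopy at 60×, dye excited at 633 nm. Colocalization scored by Pearson's correlation coefficient.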

[3] = Drug localization in lysosome of human U87 cells at 20 uM incubated for 45 mins by Lysotracker staining-based confocal fluorescence microscopy; format: ADME; conditions: u-87mg atcc, 0.75 h; procedure, shortened: as §1
[4] = Half life of compound in human U87 tumor homogenate at 50 uM measured upto 72 hrs by HPLC analysis; format: ADME, U-87MG ATCC
Procedure, shortened: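 Tumor homogenate prepared from U87 xenograft tissue in RIPA buffer (on ice), clarified by centrifugation and 0.2 μm filtration. Compound at 50 μM incubated at 37 °C for up to 72 h. Samples run on analytical C4 HPLC (5–90% MeCN gradient, 0.1% TFA) with 780 nm absorbance. Peak area normalized over time.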

[5] = Time taken for drug metabolism in mouse serum at 50 uM by HPLC analysis; format: ADME, cell-free
Procedure, shortened: (§2)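 Compound at 50 μM in commercial mouse serum at 37 °C. Followed by C4 HPLC with 780 nm absorbance; the metabolite was identified by MS and by coelution with a synthesized standard. Variant conditions: protease/phosphatase inhibitor cocktail premixed at 10% in serum, or incubation at low temperature.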

[6] = Half life in mouse serum at 50 uM incubated for 360 mins by HPLC analysis; format: ADME, cell-free; procedure, shortened: as §2
[7] = (§3) Drug metabolism in mouse serum assessed as 2-((E)-2-((E)-2-((2-Carboxyethyl)thio)-3-(2-((E)-1-(5-carboxypentyl)-3,3-dimethylindolin-2-ylidene)ethylidene)cyclohex-1-en-1-yl)vinyl)-1-(5-carboxypentyl)-3,3-dimethyl-3H-indol-1-ium chloride formation at 50 uM by HPLC analysis; format: ADME, cell-free; procedure, shortened: as §2
[8] = as §3, with “uM in presence of protease and phosphatase” for “uM”; format: ADME, cell-free; procedure, shortened: as §2
[9] = Drug metabolism in mouse serum assessed as 2-((E)-2-((E)-2-((2-Carboxyethyl)thio)-3-(2-((E)-1-(5-carboxypentyl)-3,3-dimethylindolin-2-ylidene)ethylidene)cyclohex-1-en-1-yl)vinyl)-1-(5-carboxypentyl)-3,3-dimethyl-3H-indol-1-ium chloride formation at low temperature at 50 uM by HPLC analysis; format: ADME, cell-free; procedure, shortened: as §2
LN-18 = test: Cytotoxicity against human LN18 cells assessed as reduction in cell viability at 0.0001 to 10 uM incubated for 72 hrs by AlamarBlue assay; format: functional, cell-based
Procedure, shortened: (§4)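 LN18 and LN229 cells in DMEM with 5% FBS; HEK293 in DMEM/F12 with 10% FBS. Seeded at 2500/well and left overnight. Compounds added in PFHM II to final 0.0001–10 μM for 72 h. Viability by AlamarBlue, fluorescence Ex/Em 560/590 nm.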

LN-229 = test: Cytotoxicity against human LN229 cells assessed as reduction in cell viability at 0.0001 to 10 uM incubated for 72 hrs by AlamarBlue assay; format: functional, cell-based; procedure, shortened: as §4
HEK293 = test: Cytotoxicity against human HEK293 cells assessed as reduction in cell viability at 0.0001 to 10 uM incubated for 72 hrs by AlamarBlue assay; format: cell-based; conditions: hek293, 72 h; procedure, shortened: as §4
U-87 MG [10] = test: Antitumor activity against luciferase and RFP reporter expressing human U87 cells xenografted in Fox1nu mouse assessed as decrease in tumor burden at 10 mg/kg, iv administered at day 4 and day 8 post inoculation and six injections weekly measured after 5 weeks by bioluminescence imaging analysis; format: functional, organism-based; conditions: U-87MG ATCC
[11] = Toxicity in […] mouse xenografted with luciferase and RFP reporter expressing human U87 cells assessed as effect on body weight at 10 mg/kg, iv administered at day 4 and day 8 post inoculation and six injections weekly measured after 5 weeks; format: organism-based; conditions: in vivo, 840 h
[12] = Drug uptake in Fox1nu mouse xenografted with luciferase and RFP reporter expressing human U87 cells assessed as increase in fluorescence signal in liver at 10 mg/kg, iv measured after 30 mins post drug administration by fluorescence imaging analysis; format: ADME, organism-based; conditions: in vivo, 0.5 h
Procedure, shortened: (§5)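 Xenograft mice carried subcutaneous U87-RFP-LUC flank tumors. Each received 10 mg/kg by retro-orbital i.v. injection in vehicle (2% DMSO, 9% ethanol, 9% BSA in PBS). Whole-body NIR fluorescence (ex 745/em 840 nm, radiant efficiency) imaged on IVIS under isoflurane at set times after injection. For organ signal, tumor and organs were dissected and imaged ex vivo.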

[13] = Drug uptake in Fox1nu mouse xenografted with luciferase and RFP reporter expressing human U87 cells assessed as increase in fluorescence signal in tumor at 10 mg/kg, iv measured after 30 mins post drug administration by fluorescence imaging analysis; format: ADME, organism-based; conditions: in vivo, 0.5 h; procedure, shortened: as §5
[14] = Drug uptake in Fox1nu mouse xenografted with luciferase and RFP reporter expressing human U87 cells assessed as increase in fluorescence signal in at retro-orbital vein at 10 mg/kg, iv measured after 30 mins post drug administration by fluorescence imaging analysis; format: ADME, organism-based; conditions: in vivo, 0.5 h; procedure, shortened: as §5
[15] = Drug uptake in Fox1nu mouse xenografted with luciferase and RFP reporter expressing human U87 cells assessed as decrease in drug residual at 10 mg/kg, iv measured […] post drug administration by fluorescence imaging analysis relative to control; format: ADME, organism-based; conditions: in vivo, 48 h, in the assay text read “48 hrs” for “24 hrs”; procedure, shortened: as §5
[16] = Drug uptake in Fox1nu mouse xenografted with luciferase and RFP reporter expressing human U87 cells assessed as decrease in drug residual at 10 mg/kg, iv measured at 144 hrs post drug administration by fluorescence imaging analysis relative to control; format: ADME, organism-based; conditions: in vivo; procedure, shortened: as §5
[17] = Drug uptake in tumor of Fox1nu mouse xenografted with luciferase and RFP reporter expressing human U87 cells at 10 mg/kg, iv measured after 2 hrs post drug administration by fluorescence imaging analysis; format: ADME, organism-based, Neoplasm, U-87MG ATCC; conditions: in vivo; procedure, shortened: as §5
[18] = Drug uptake in small intestine of Fox1nu mouse xenografted with luciferase and RFP reporter expressing human U87 cells assessed as decrease in drug residual at 10 mg/kg, iv measured after 2 hrs post drug administration by fluorescence imaging analysis; format: ADME, organism-based, U-87MG ATCC; conditions: in vivo; procedure, shortened: as §5
[19] = Drug uptake in large intestine of Fox1nu mouse xenografted with luciferase and RFP reporter expressing human U87 cells at 10 mg/kg, iv measured after 2 hrs post drug administration by fluorescence imaging analysis; format: ADME, organism-based, U-87MG ATCC; conditions: in vivo; procedure, shortened: as §5
[20] = Drug uptake in tumor of Fox1nu mouse xenografted with luciferase and RFP reporter expressing human U87 cells at 10 mg/kg, iv measured after 2 days post drug administration by fluorescence imaging analysis; format: ADME, organism-based, Neoplasm, U-87MG ATCC; conditions: in vivo, 48 h; procedure, shortened: as §5
[21] = Drug uptake in kidney of Fox1nu mouse xenografted with luciferase and RFP reporter expressing human U87 cells at 10 mg/kg, iv measured after 2 hrs post drug administration by fluorescence imaging analysis; format: ADME, organism-based, U-87MG ATCC; conditions: in vivo; procedure, shortened: as §5
[22] = Drug uptake in liver of Fox1nu mouse xenografted with luciferase and RFP reporter expressing human U87 cells at 10 mg/kg, iv measured after 2 hrs post drug administration by fluorescence imaging analysis; format: ADME, organism-based, U-87MG ATCC; conditions: in vivo; procedure, shortened: as §5
[23] = Drug uptake in lung of Fox1nu mouse xenografted with luciferase and RFP reporter expressing human U87 cells at 10 mg/kg, iv measured after 2 hrs post drug administration by fluorescence imaging analysis; format: ADME, organism-based, U-87MG ATCC; conditions: in vivo; procedure, shortened: as §5
[24] = Drug uptake in liver of Fox1nu mouse xenografted with luciferase and RFP reporter expressing human U87 cells at 10 mg/kg, iv measured after 2 days post drug administration by fluorescence imaging analysis; format: ADME, organism-based, U-87MG ATCC; conditions: in vivo, 48 h; procedure, shortened: as §5
[25] = Drug uptake in kidney of Fox1nu mouse xenografted with luciferase and RFP reporter expressing human U87 cells at 10 mg/kg, iv measured after 2 days post drug administration by fluorescence imaging analysis; format: ADME, organism-based, U-87MG ATCC; conditions: in vivo, 48 h; procedure, shortened: as §5
U-87 MG [26] = test: Cytotoxicity against human U87 cells assessed as reduction in cell viability at 0.001 to 10 uM incubated for 72 hrs by AlamarBlue assay; format: functional, cell-based; conditions: U-87MG ATCC
Procedure, shortened: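 U87 cells, grown in DMEM/F12 with 10% FBS, seeded at 5000/well and left overnight. Compounds added in protein-free hybridoma medium (PFHM II) to final 0.001–10 μM and incubated 72 h at 37 °C. Viability read by AlamarBlue, 2 h, fluorescence Ex/Em 560/590 nm. IC50 taken relative to the lowest concentration beyond which no further cell death occurs.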

Work on `CCCN1/C(=C/C=C2\CCCC(/C=C/C3=[N+](CCC)c4ccccc4C3(C)C)=C2SCCC(=O)Nc2ccn([C@H]3C[C@H](O)[C@@H](CO)O3)c(=O)n2)C(C)(C)c2ccccc21` yielded an IC50 (U-87 MG [1]) of 3400 nM.

For `CC1(C)C(/C=C/C2=C(SCCC(=O)Nc3ccn([C@@H]4O[C@H](CO)[C@@H](O)C4(F)F)c(=O)n3)C(=C/C=C3/N(CCCCCC(=O)O)c4ccccc4C3(C)C)/CCC2)=[N+](CCCCCC(=O)O)c2ccccc21.[Cl-]`, the Drug uptake [2] was “Active”, the Drug uptake [3] was “Active” and the IC50 (U-87 MG [1]) was 20.9 nM. It also gave a half-life at 50 µM [4] of 60 h, a Time [5] of 3 h and a half-life at 50 µM [6] of 1 h. For the same molecule, the Drug metabolism [7] was “Metabolite_Detected”, the Drug metabolism [8] was “Metabolite_Notdetected” and the Drug metabolism [9] was “Metabolite_Notdetected”. The Activity (LN-18) was “Active”, the Activity (LN-229) was “Active” and the Activity (HEK293) was “Toxic”. For the same molecule, the Activity (U-87 MG [10]) was “Active”, the Activity [11] was “Non-Toxic” and the Drug uptake [12] was “Active”. For the same molecule, the Drug uptake [13] was “Active”, the Drug uptake [14] was “Active” and the “fold change (FC)” value [15] was 10. For the same molecule, the “fold change (FC)” value [16] was 100, the Drug uptake [17] was “Active” and the Drug uptake [18] was “Active”. The Drug uptake [19] was “Active”, the Drug uptake [20] was “Active” and the Drug uptake [21] was “Active”. The Drug uptake [22] was “Active”, the Drug uptake [23] was “Active” and the Drug uptake [24] was “Active”. For the same molecule, the Drug uptake [25] was “Active”.

In the case of `CC1(C)C(/C=C/C2=C(SCCC(=O)Nc3ccn([C@H]4C[C@H](O)[C@@H](CO)O4)c(=O)n3)C(=C/C=C3/N(CCCCCC(=O)O)c4ccccc4C3(C)C)/CCC2)=[N+](CCCCCC(=O)O)c2ccccc21`, the Activity (U-87 MG [26]) is reported as “Active”.

For `CC1(C)C(/C=C/C2=C(SCCC(=O)Nc3ccn([C@@H]4O[C@H](CO)[C@@H](O)C4(F)F)c(=O)n3)C(=C/C=C3/N(CCCCCC(=O)O)c4ccccc4C3(C)C)/CCC2)=[N+](CCCCS(=O)(=O)O)c2ccccc21.[Cl-]`, the Drug uptake [2] was “Not Active”.

In the case of `CC1(C)C(/C=C/C2=C(Cl)C(=C/C=C3/N(CCCCS(=O)(=O)O)c4ccccc4C3(C)C)/CCC2)=[N+](CCCCS(=O)(=O)O)c2ccccc21.[Cl-]`, the Drug uptake [2] is reported as “Active” and the Drug uptake [3] is reported as “Active”.

For `CC1(C)C(/C=C/C2=C(SCCC(=O)Nc3ccn([C@H]4C[C@H](O)[C@@H](CO)O4)c(=O)n3)C(=C/C=C3/N(CCCCS(=O)(=O)O)c4ccccc4C3(C)C)/CCC2)=[N+](CCCCS(=O)(=O)O)c2ccccc21`, the Activity (U-87 MG [26]) was “Active”.

With `CC1(C)C(/C=C/C2=C(SCCC(=O)Nc3ccn([C@@H]4O[C@H](CO)[C@@H](O)C4(F)F)c(=O)n3)C(=C/C=C3/N(CCCCS(=O)(=O)O)c4ccccc4C3(C)C)/CCC2)=[N+](CCCCS(=O)(=O)O)c2ccccc21.[Cl-]` the Drug uptake [2] was “Active”, the Drug uptake [3] was “Active” and the IC50 (U-87 MG [1]) was 20.7 nM.
